The target of assay [1] is Sphingosine 1-phosphate receptor 3 (Homo sapiens) (UniProt Q99500). The assay can be described thus: Agonist activity at human S1P3 receptor expressed in CHOK1 cells. To be noted: CHO-K1. In kind it is functional, cell-based. Summed up:
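Human S1P3 with N-terminal HA tag, stably expressed in a FACS-isolated clonal CHO K1 line. Confluent monolayers were washed and loaded with a calcium-sensitive fluorescent dye, and calcium transients were monitored on compound addition. Eight-point concentration-effect curves were run in triplicate and presented as SEM.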

Assay [2] shares this target. The assay can be described thus: Antagonist activity at human S1P3 receptor expressed in CHOK1 cells assessed as effect on calcium mobilization. Particulars: CHO-K1. In kind it is functional, cell-based. Summed up:
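Calcium mobilization in a FACS-isolated clonal CHO K1 line stably expressing HA-tagged human S1P3, loaded with a calcium-sensitive dye. Concentration-effect curves for the agonist were run with and without 1 μM test phosphate. There were eight points in triplicate (SEM), and three independent experiments.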
On the technique in general: A change in cytosolic calcium serves as a functional read-out for many receptors and channels.

In assay [3] the target is T1, Sphingosine kinase 2 (Mus musculus) (UniProt Q9JIA7).
T1 sequence (whole entry): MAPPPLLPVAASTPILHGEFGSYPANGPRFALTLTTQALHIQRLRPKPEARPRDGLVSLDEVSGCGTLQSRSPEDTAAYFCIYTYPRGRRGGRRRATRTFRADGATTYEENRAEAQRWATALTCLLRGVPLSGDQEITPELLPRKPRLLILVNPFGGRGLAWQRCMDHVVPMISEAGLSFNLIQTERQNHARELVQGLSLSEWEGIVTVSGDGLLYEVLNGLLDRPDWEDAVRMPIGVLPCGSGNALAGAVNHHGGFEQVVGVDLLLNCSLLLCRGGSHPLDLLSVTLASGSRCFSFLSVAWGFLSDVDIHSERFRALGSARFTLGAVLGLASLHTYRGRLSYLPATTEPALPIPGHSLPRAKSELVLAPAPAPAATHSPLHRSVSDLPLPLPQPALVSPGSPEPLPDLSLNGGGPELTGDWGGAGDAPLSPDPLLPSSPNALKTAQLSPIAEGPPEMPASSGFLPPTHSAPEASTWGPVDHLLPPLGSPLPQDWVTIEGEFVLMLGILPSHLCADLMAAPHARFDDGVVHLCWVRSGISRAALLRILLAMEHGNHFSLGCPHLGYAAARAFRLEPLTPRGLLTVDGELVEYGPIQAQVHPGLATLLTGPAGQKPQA
The assay can be described thus: Substrate activity at mouse Sphk2 expressed in HEK293T cells. Particulars: HEK-293T.

In assay [4] the test system is Mus musculus. Kind of assay: Induction of lymphopenia in C57B1/6J mouse at 1 mg/kg, po after 8 days. Type of assay: functional, organism-based. Set-up: dose 1 mg/kg. Summed up: (§1)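 Female C57Bl/6j mice (n=3 per group) received a single oral gavage of 1 mg/kg in 2% hydroxypropyl β-cyclodextrin on day 0. Blood was drawn from the orbital sinus under light anesthesia on the indicated days. Total lymphocytes were counted on a Hemavet 950 blood analyzer.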

For assay [5], the system named is Mus musculus. The assay can be described thus: Induction of lymphopenia in C57B1/6J mouse at 1 mg/kg, po after 48 hrs. In kind it is functional, organism-based. Also noted: dose 1 mg/kg. In outline: as §1
The target in assay [6] is Sphingosine 1-phosphate receptor 2 (Homo sapiens) (UniProt O95136). The assay can be described thus: Activity at S1P2 receptor.
Assay [7] addresses T2, Sphingosine 1-phosphate receptor 4 (Homo sapiens) (UniProt O95977).
T2 sequence (whole entry): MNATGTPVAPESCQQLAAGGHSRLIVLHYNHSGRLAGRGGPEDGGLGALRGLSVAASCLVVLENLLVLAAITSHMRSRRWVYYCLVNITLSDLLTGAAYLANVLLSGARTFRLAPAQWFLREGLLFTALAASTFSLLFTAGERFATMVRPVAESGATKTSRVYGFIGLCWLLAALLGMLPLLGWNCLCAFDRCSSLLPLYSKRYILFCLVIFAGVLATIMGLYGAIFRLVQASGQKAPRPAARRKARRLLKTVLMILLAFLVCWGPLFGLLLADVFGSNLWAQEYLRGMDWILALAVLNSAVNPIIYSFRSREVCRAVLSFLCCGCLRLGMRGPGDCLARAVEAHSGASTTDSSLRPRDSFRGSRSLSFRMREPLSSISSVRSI
The assay can be described thus: Activity at S1P4 receptor.

Activity calls are given as the source filed them. The calls are words filed in the database; no cut-off is given here.

Sequence of Sphingosine 1-phosphate receptor 3 (Homo sapiens) (Q99500 whole entry): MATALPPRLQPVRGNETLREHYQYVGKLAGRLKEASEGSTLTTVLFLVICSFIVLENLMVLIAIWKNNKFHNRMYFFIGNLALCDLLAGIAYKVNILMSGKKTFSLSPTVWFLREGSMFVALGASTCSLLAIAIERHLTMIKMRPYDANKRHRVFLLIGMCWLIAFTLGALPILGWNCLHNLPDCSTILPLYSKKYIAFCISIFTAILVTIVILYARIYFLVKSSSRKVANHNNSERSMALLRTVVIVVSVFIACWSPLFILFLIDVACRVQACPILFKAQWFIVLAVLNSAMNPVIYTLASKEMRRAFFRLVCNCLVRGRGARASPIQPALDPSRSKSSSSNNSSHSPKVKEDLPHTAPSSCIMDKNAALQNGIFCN
Sequence of Sphingosine 1-phosphate receptor 2 (Homo sapiens) (O95136 whole entry): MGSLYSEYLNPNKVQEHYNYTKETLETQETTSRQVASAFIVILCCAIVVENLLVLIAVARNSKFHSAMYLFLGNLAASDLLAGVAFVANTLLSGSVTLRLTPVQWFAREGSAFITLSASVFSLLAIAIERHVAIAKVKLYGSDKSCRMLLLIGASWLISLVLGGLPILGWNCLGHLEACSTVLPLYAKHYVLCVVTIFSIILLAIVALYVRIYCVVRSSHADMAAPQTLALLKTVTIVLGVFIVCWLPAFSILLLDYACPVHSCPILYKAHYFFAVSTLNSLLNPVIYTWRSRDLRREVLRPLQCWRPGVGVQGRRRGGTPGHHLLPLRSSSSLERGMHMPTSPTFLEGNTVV

As to `CCCCCCCCc1ccc([C@H]2CC[C@](N)(COP(=O)(O)O)C2)cc1`, the outcome in assay [1] was inactive. The outcome in assay [2] was Active.

Regarding `CCCCCCCCc1ccc([C@H]2CC[C@@](N)(CO)C2)cc1`, the result in assay [3] was inactive.

For the molecule `CCCCCCCCc1ccc([C@@H]2CC[C@](N)(CO)C2)cc1`, the outcome (in assay [3]; with Mus musculus [4]; in the assay on Mus musculus [5]) was Active.

On to `CCCCCCCCc1ccc([C@@H]2CC[C@@](N)(CO)C2)cc1`, for which the result in assay [3] was inactive.

In the case of `CCCCCCCCc1ccc([C@@H]2CC[C@@](N)(COP(=O)(O)O)C2)cc1`, the outcome in assay [1] was inactive. Moreover, the result in assay [2] was Active.

As for `CCCCCCCCc1ccc(C2CCC(N)(COP(=O)(O)O)C2)cc1` (configuration not stated), in assay [6], the result was inactive. The result in assay [7] was Active.

`CCCCCCCCc1ccc([C@H]2CC[C@@](N)(COP(=O)(O)O)C2)cc1`: the outcome in assay [1] was inactive. Further, in assay [2], the outcome was Active.

Turning to `CCCCCCCCc1ccc([C@@H]2CC[C@](N)(COP(=O)(O)O)C2)cc1`, the result in assay [1] and in assay [2] was inactive.

Consider `CCCCCCCCc1ccc([C@H]2CC[C@](N)(CO)C2)cc1`, for which the result (in assay [3]; in the assay with Mus musculus [5]) was Active.
